Myeloid diff MLP: myeloid differentiation induction; ER-HoxA9 myeloid progenitors, lysozyme-GFP differentiation, flow cytometry; calls only at 10 µM; actives 1% (n = 360,000);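 active = normalized GFP-positive differentiation at or above the plate's own cutoff, the solvent-only control mean plus 3 SD; inconclusive = no clear call, values can overlap the other calls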;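 note: cells exposed to compound for four days before flow analysis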
Rpn11 block: inhibitors of human proteasome Rpn11; human 26S proteasome, Ub4-pepOG fluorescence polarization; 20S core pre-blocked with epoxomicin; AID 588493; actives 0.59% (n = 360,000); inhibition, % at 20 µM;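 active = inhibition at 20 µM, scaled to each plate's controls, above about 33%, limit read from the data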
Target sequence (O00487 whole entry, looked up): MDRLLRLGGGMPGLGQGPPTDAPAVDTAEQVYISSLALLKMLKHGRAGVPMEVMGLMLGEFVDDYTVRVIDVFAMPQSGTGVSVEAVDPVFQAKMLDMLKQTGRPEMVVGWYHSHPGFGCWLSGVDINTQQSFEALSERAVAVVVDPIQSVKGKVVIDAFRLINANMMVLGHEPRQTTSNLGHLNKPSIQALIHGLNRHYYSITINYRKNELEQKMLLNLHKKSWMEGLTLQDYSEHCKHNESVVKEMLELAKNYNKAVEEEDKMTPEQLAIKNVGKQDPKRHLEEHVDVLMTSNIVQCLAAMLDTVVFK
HNF4A DNA FP: change in binding of human HNF4 alpha to DNA; actives 0.3% (n = 360,000); HNF4a-FITC DNA binding, fluorescence polarization, 1 h; activity change, % at 10 µM; P41235; in the data active = activity change above about 30%, passing the limit was not always enough
TPT1 inhibitor: blocks Candida albicans tRNA 2'-phosphotransferase. inhibition, % at 5 µM. AID 1962. actives 0.81% (n = 300,000). recombinant caTPT1, FP RNA substrate dephosphorylation;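 active = inhibition above the mean of all tested compounds plus 3 SD, set per screening campaign, cut at about 24% in these data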
CSN inh: blocks human CSN-mediated cullin deneddylation. actives 0.38% (n = 360,000). AID 651999. inhibition, % at 12.5 µM. Q92905. Purified CSN, SCF-Nedd8-OG deneddylation, fluorescence polarization;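 active = pattern-corrected inhibition above about 35%, with an unprinted fluorescence ratio check between 0.5 and 1.5, limit read from the data, passing the limit was not always enough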
Target sequence (Q92905 whole entry, looked up, one chain of several): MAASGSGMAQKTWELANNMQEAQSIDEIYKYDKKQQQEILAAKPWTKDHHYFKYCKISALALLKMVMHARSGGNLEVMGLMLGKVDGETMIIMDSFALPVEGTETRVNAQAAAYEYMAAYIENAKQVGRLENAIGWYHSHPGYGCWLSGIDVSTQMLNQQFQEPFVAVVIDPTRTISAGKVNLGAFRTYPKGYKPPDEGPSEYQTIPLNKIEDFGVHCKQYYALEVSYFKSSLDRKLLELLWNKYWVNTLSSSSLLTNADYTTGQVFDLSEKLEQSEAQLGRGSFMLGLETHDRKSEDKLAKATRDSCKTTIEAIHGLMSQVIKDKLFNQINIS
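Assay system: Purified human Csn5 enzyme expressed in HEK293T cells | Amount: Enzyme 0.24 nM | Measured by: Fluorescence polarization readout | Medium: Tris/NaCl/DTT buffer, pH 7.5 | Compound dosing: One concentration, 12.5 µM, 0.25% DMSO | Times: 90 min incubation of compound, enzyme and substrate at room temperature | Control set: no-enzyme wells high, enzyme-with-substrate wells low | Read-out: % inhibition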
Numbers stand for hits; - = inactive; ? = inconclusive; . = no result given; + = active, no number. In the library only some 2.3% were active in any assay of this set; here they are far more common.

SMILES	Myeloid diff MLP	Rpn11 block	HNF4A DNA FP	TPT1 inhibitor	CSN inh
Nc1nc(N)c2c(ccc3c2ccn3Cc2cccc([N+](=O)[O-])c2)n1	+	-	-	.	-
CCOc1ccc(/C=C2/SC(=S)N(C(C(=O)O)c3ccccc3)C2=O)cc1OCC (stereo unspecified)	.	-	-	.	-
O=C(COC(=O)C1CC2C=CC1C2)NCc1ccco1 (stereo unspecified)	-	-	-	-	35
Cc1cc(C)c2nc(Nc3nc(-c4ccccc4)cc(=O)[nH]3)nc(C)c2c1	-	-	-	-	-
CCOC(=O)COc1cc(=O)n(CC)c2ccccc12	-	-	-	-	108
Cc1cc(-c2ccccc2)nc(Nc2nc3c(C)cccc3c(=O)[nH]2)n1	-	-	53	.	-
COc1ccccc1/C=N/NC(=O)CC(=O)Nc1ccc(Cl)c(Cl)c1	-	-	44	-	-
COc1ccc(NC(=O)CSc2nc3sc4c(c3c(=O)n2-c2ccc(OC)cc2)CCN(C)C4)cc1	-	-	-	-	98
CCCCNc1nccnc1-c1cccc(C=O)c1	-	-	-	.	-
CCCNC(=O)Cn1c(=O)/c(=C/c2ccc(-c3ccc([N+](=O)[O-])cc3)o2)s/c1=C\C(=O)C(C)(C)C	+	.	-	.	-
COc1ccc(C(=O)Nc2ncc3c(n2)CC(C)CC3=O)cc1 (stereo unspecified)	-	-	-	-	-
COCCNC(=O)c1ccccc1NC(=O)c1ccc(OC)c(OC)c1	+	-	-	-	-
CC1CC(NC(=O)c2c(O)nc3sccn3c2=O)CC(C)(C)C1 (stereo unspecified)	+	-	-	-	-
O=C(CNCc1ccc(Cl)cc1)Nc1cc(S(=O)(=O)N2CCCC2)ccc1Cl	-	-	-	.	-
CCn1c(SCC(=O)N2CCN(c3ccc(Cl)cc3)CC2)nc2ccccc2c1=O	-	-	-	-	-
Cc1ccc(NC(=O)CSc2nnc(CNC(=O)c3ccco3)n2C)cc1C	-	-	-	-	43
O=C(/C=C/c1ccc([N+](=O)[O-])cc1)Nc1cccc(C(=O)Nc2ccccc2C(=O)O)c1	+	-	-	-	-
Cn1nc(-c2ccccc2)c(CSc2ccccc2Cl)c1Cl	+	-	-	-	-
O=C1N=C(N2CCOCC2)S/C1=C/c1ccc(-c2ccc(F)cc2)o1	-	-	-	-	-
COCCCNC1=C(Cl)C(=O)c2ccccc2C1=O	-	-	-	-	-
Cc1cc(C)c2nc3sc(=Cc4ccc(-c5ccccc5C(=O)O)o4)c(=O)n3c2c1	-	.	-	.	142
COc1ccc(NC(=O)CSc2n[nH]c(-c3ccco3)n2)cc1	+	-	-	-	-
CN(C)c1nc(SCC#N)nc(N2CCOCC2)n1	-	-	43	-	-
Clc1ccc2nnc(Cl)n2n1	+	-	-	-	-
O=C(/C(=C/c1ccc(Cl)cc1)c1nc2ccccc2[nH]1)c1ccccc1	+	-	-	-	-
SMILES	Myeloid diff MLP	Rpn11 block	HNF4A DNA FP	TPT1 inhibitor	CSN inh
Cc1n[nH]c(=S)n1/N=C/c1ccccc1OCc1ccc(Cl)cc1	-	-	51	-	-
O=C(NCCn1cc(SCc2ccc(F)cc2)c2ccccc21)c1ccccc1F	+	-	-	-	-
CCN1C(=O)C2(C(C#N)=C(N)Oc3cc(C)oc(=O)c32)c2ccccc21 (stereo unspecified)	-	-	-	-	-
CC1(C)CC2CC(C)(CN2C(=O)COC(=O)c2cncc(Br)c2)C1 (stereo unspecified)	-	-	-	.	-
COCCN(C(=O)c1cc(-c2ccco2)nc2ccccc12)c1c(N)n(Cc2ccccc2)c(=O)[nH]c1=O	-	-	-	.	37.2
Nc1ccn([C@@H]2O[C@H](CNCc3cnc(N4CCOCC4)s3)[C@@H](O)[C@H]2O)c(=O)n1	-	-	-	.	-
CCC(=O)Oc1ccc(C(=O)Nc2ccc3c(c2)C(=O)N(C2CCCCC2)C3=O)cc1	-	-	38.7	-	-
Cc1[nH]c2ccccc2c1CN1CCC(Cc2ccccc2)CC1	?	-	-	-	-
CCc1nc2ccc(C(=O)NCCC(C)C)cn2c1N(CCN(C)C)CC1CC1	-	-	-	.	-
CSc1ccc(S(=O)(=O)Nc2ccc3c(c2)OCCO3)cc1	+	-	-	-	-
Cc1cc(C)n(Cc2ccc(C(=O)NN)o2)n1	+	-	-	-	-
CCN(c1ccccc1)S(=O)(=O)c1cc(C(=O)Nc2ccc(F)c(F)c2)ccc1F	+	-	-	-	-
NC1=NC(=O)/C(=C/c2ccc(Br)cc2)S1	-	-	-	-	-
CN1C[C@@H]2[C@@H]3C(=O)N(C)C(=O)[C@@H]3[C@](Cc3ccccc3)(C1=O)N2C(=O)c1ccccc1	+	-	-	.	-
CCN1CCN(c2ncnc3c2nnn3Cc2ccccc2)CC1	-	-	-	-	-
CCC(=O)OCCn1c(Br)nc2c1c(=O)[nH]c(=O)n2C	-	-	-	-	-
N=c1c(S(=O)(=O)c2ccc(Cl)cc2)cc2c(=O)n3ccccc3nc2n1Cc1ccco1	-	-	-	-	40
CCS(=O)(=O)Nc1ccc(-c2nnc(SCC(=O)c3ccc(NC(C)=O)c(OC)c3)o2)cc1	-	-	-	-	46
C=CCn1nnnc1SCC(=O)Nc1cccc(C(F)(F)F)c1	+	-	-	-	-
CC(C)C(NC(=O)C1CC(=O)N(Cc2ccccc2)C1)c1nc2ccccc2[nH]1 (stereo unspecified)	-	-	-	.	-
CC1(C(=O)NS(=O)(=O)c2ccc(C#N)cc2)CCN1C(=O)Cc1ccccc1Cl (stereo unspecified)	-	-	-	.	-
Cc1cn2c(N)c(C=C3C=C(Cl)C(=O)C(Cl)=C3)c(=O)nc2s1	-	.	108	.	-
CCOC(=O)CSc1nnc(CSc2nc3sc4c(c3c(=O)[nH]2)CCCC4)n1-c1ccccc1	-	-	34	-	-
Cc1nn(-c2ccccc2)c(N2CCCC2)c1/C=N/NC(=O)c1cccc(S(=O)(=O)Nc2ccc(Cl)cc2)c1	+	-	-	-	-
CCCN1CCc2c(sc(NC(=O)Cc3ccc(F)cc3)c2C(N)=O)C1	-	-	-	-	-
SMILES	Myeloid diff MLP	Rpn11 block	HNF4A DNA FP	TPT1 inhibitor	CSN inh
O=C(CN1CCCCC1)c1c[nH]c2ccccc12	-	-	-	-	-
O=C(Nc1ccccc1Br)c1ccc2nccnc2c1	-	-	-	-	-
N=c1n(CCN2CCCCC2)c2ccccc2n1CC(=O)c1cccc([N+](=O)[O-])c1	+	-	-	-	-
CC(=O)c1cn(N2CCCCC2)c(=O)[nH]c1=O	-	-	-	-	-
CCCC[C@@H]1CNC(=O)C(=O)N1CCc1cccc(F)c1	-	.	-	.	-
Cc1cc(C)nc(NC(=O)/C=C/c2ccccc2Cl)n1	+	-	-	-	-
Cc1cc(NC(=O)CS(=O)c2cn(Cc3cccc(Cl)c3)c3ccccc23)no1 (stereo unspecified)	-	-	-	.	-
